Pemphigus Ab inh – human desmoglein-3 autoantibody binding inhibition; P32926; DSG3-coupled beads, scFv-anti-DSG3-GFP binding, flow cytometry; active compounds read low; binding (percent of control), % at 10 µM; 0.48% of 310,000 active; AID 588358;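 active = binding more than 3 SD below its plate's average and above zero; inconclusive = below that plate limit but binding exactly zero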;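 also: hits lower antibody fragment binding to DSG3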
SUMO1-SIM PPI – SUMO1-SIM interaction modulation | SUMO1 binding to a labelled peptide, TR-FRET, 1 h | AID 602429 | P63165 | 0.33% of 360,000 active | inhibition, % at 20 µM; in the data active = inhibition above about 37%
Target sequence (P63165 whole entry, looked up): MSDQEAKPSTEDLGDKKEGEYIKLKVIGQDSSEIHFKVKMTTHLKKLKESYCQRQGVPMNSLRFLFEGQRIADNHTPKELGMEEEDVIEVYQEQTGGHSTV
DNMT1 inh – DNMT1 (human) enzyme inhibition; P26358; DNMT1 molecular beacon, Hinp1I cleavage, fluorescence; inhibition (reported as % activation of signal), % at 10 µM; 0.83% of 360,000 active; in the data active = inhibition above about 50%
MBD2 DNA inh – MBD2-methylated oligo binding inhibition | TR-FRET, MBD2 binding to methylated oligonucleotide | 0.31% of 370,000 active | Q9UBB5 | inhibition, % at 4.4 µM; in the data active = inhibition above about 13%
Target sequence (Q9UBB5 whole entry, looked up): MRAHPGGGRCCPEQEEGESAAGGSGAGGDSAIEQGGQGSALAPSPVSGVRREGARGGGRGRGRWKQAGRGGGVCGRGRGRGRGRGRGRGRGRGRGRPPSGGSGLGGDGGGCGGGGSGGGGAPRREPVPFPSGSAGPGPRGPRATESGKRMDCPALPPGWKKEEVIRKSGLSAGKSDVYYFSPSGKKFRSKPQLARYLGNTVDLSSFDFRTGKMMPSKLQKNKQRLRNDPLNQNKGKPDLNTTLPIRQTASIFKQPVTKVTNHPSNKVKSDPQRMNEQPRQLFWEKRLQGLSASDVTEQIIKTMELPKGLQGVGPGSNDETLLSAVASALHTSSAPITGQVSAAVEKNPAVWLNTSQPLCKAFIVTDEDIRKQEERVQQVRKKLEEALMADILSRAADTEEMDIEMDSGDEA
NS3 helicase inh – blocks Hepatitis C virus NS3 helicase unwinding | NS3 helicase DNA unwinding, Cy5 molecular beacon fluorescence | inhibition, % at 10.9 µM | 0.56% of 290,000 active | AID 1800;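 active = inhibition above the mean of all tested compounds plus 3 SD, set per campaign, cut at about 35% in these data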;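 also: 0% = DMSO wells and 100% = thioflavine S control wells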
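Test system: hepatitis C virus NS3 helicase domain fragment enzyme. Also added: annealed dual-labelled DNA beacon duplex, ATP-started. Timing: 60 min unwinding reaction at 25 °C after ATP addition. Technique: Cy5 fluorescence. Measure: % inhibition of unwinding.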
UHRF1 binding – blocks human UHRF1 binding to methylated DNA; Q96T88; inhibition, % at 4.4 µM; AID 687016; UHRF1 binding to methylated oligo, TR-FRET; 0.75% of 370,000 active; in the data active = inhibition above about 21%;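 also: UHRF1 SRA domain binding a hemimethylated CpG hairpin DNA probe; 0% = median of test compound wells and 100% = reference inhibitor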
Active calls of the source: *; i = inactive; ? = inconclusive; · = no result given. This is a sample that favours compounds with a hit; in the whole collection about 2.5% have one here.

SMILES	Pemphigus Ab inh	SUMO1-SIM PPI	DNMT1 inh	MBD2 DNA inh	NS3 helicase inh	UHRF1 binding
CN(/N=C/c1cccc(Br)c1)C1=NS(=O)(=O)c2ccccc21	103	16	-6	2	-11	3
O=C(CSc1nc2ccccc2c(=O)[nH]1)Nc1ccc(C(=O)O)cc1	·	9	3	0	15	0
Cc1cc(C)c2nc3sc(C(=O)N4CCOCC4)c(N)c3cc2c1	92	-26	-6	-6	11	37*
Cc1ccc(-n2[nH]c(=O)c(-c3ccccn3)c2C)cc1	100	-5	2	-1	7	3
O=C(Nc1nc(-c2cccnc2)cs1)c1ccc([N+](=O)[O-])cc1	29*	-26	-6	6	1	7
O=C(N/N=C/C=C/c1ccccc1)c1ccc(Br)cc1	97	13	1	4	-1	1
O=C(O)c1ccccc1N=Nc1c(O)[nH]c2ccc([N+](=O)[O-])cc12	106	111*	17	·	14	·
COC(=O)c1ccc(S(=O)(=O)N(Cc2ccccc2)Cc2ccccc2)n1C	106	7	-3	-5	28	62*
CCCC[C@@H]1CNC(=O)C(=O)N1CCCC	·	49*	·	-1	·	6
C=CCn1c(SCC(N)=O)nnc1-c1ccc(C)cc1	·	·	·	-2	·	-1
COc1ccc(N2C(=O)NC3CC2(C)Oc2ccc(Br)cc23)cc1OC (stereo not given)	·	2	1	0	-1	0
COc1ccc(CC(=O)Nc2c3c(nn2-c2cccc(Cl)c2)CS(=O)(=O)C3)cc1	100	6	-2	0	9	3
COc1ccc2cc(C#N)c(SCC(=O)N3CC(=O)Nc4ccccc43)nc2c1	69*	-66	-3	·	-4	·
CSc1nnc(-c2cccc(NC(=O)c3ccccc3)c2)n1C	104	2	-3	-3	-15	26*
CCOC(=O)CC1COc2ccccc2N1C(=O)c1cccc([N+](=O)[O-])c1 (stereo not given)	95	-17	-2	3	6	40*
CN(C)/C=N/c1nc2nccc(-c3cccnc3)n2n1	82	-2	6	1	-4	-1
CNC(CC(C)C)C(=O)NC1C(=O)NC(CC(N)=O)C(=O)NC2C(=O)NC3C(=O)NC(C(=O)NC(C(=O)O)c4cc(O)cc(O)c4-c4cc3ccc4O)C(O)c3ccc(c(Cl)c3)Oc3cc2cc(c3OC2OC(CO)C(O)C(O)C2OC2CC(C)(N)C(O)C(C)O2)Oc2ccc(cc2Cl)C1O (stereo not given)	98	51*	-2	-5	·	0
C(#Cc1ccccc1)C[N+]1(CC#Cc2ccccc2)CCCC1	90	-2	2	-2	-12	1
CCCCOC(=O)CSc1nc(N)c(C#N)c(-c2ccc(OC)cc2)c1C#N	-28*	-8	-13	-7	-7	-1
O=C1CC(c2ccco2)CC(O)=C1C=Nc1ccccc1-c1ccccc1 (stereo not given)	120	-8	1	5	8	-1
CCN(Cc1ccccc1)S(=O)(=O)c1cc(C(=O)OC)n(C)c1	105	-1	9	-2	1	1
CCn1c(SCC(=O)N2c3ccccc3CC2C)nnc1-c1ccco1 (stereo not given)	·	-4	1	3	-2	2
CCCc1nc2c(Cl)cc(C(F)(F)F)cn2c1Cc1ccc(OC)cc1C	·	-1	·	6	·	22*
CC(=O)N1CCN(c2ccc(NC(=O)C(c3ccccc3)c3ccccc3)cc2)CC1	38*	3	1	3	-12	-1
O=C(O)C(S)C(S)C(=O)O (stereo not given)	93	23	86*	·	·	·
SMILES	Pemphigus Ab inh	SUMO1-SIM PPI	DNMT1 inh	MBD2 DNA inh	NS3 helicase inh	UHRF1 binding
COc1ccc(-c2csc(NC(=O)c3cc(C)on3)c2C#N)cc1OC	79*	-4	0	3	4	4
O=C(Nc1cc([N+](=O)[O-])ccc1O)c1cccc([N+](=O)[O-])c1	111	-15	-2	5	2	0
Cc1nc2ccccc2nc1SCC(=O)c1ccccc1	88	-11	0	-2	4	4
Cc1cccc(NC(=O)COC(=O)c2ccc(S(=O)(=O)N3CCCC3)cc2)c1	102	-3	-2	-1	·	1
CCOC(=O)CSc1nc(N)nc(C)c1Br	93	3	1	5	-3	1
Nc1ccc(C(=O)N/N=C\C=C\c2ccc([N+](=O)[O-])cc2)cc1	44*	-20	18	1	4	-5
O=C(COc1ccc(/C=N/NC(=O)c2ccncc2)cc1)Nc1ccc([N+](=O)[O-])cc1	·	42*	-2	-7	-25	3
Cn1c2c(c(=O)n(C)c1=O)C(c1ccc(C(F)(F)F)cc1)CC(=O)N2 (stereo not given)	106	6	0	-5	·	31*
Cc1cccc(N(C(=O)c2snc(C(N)=O)c2N)C(C(=O)NC2CCCC2)c2ccc(C)o2)c1 (stereo not given)	109	4	0	2	5	70*
O=C(COc1ncnc2ccccc12)N1CCN(C(=O)c2ccco2)CC1	101	-3	0	-1	-8	-1
N#Cc1cn(-c2ccccc2)nc1-c1ccc2c(c1)OCCO2	-0.9*	6	2	-3	3	0
CC1CC(C)CN(c2ncc3c(n2)CC(c2ccccc2)CC3=O)C1 (stereo not given)	72*	-3	1	6	1	0
NC1=NC(=O)S/C1=C\c1ccc(F)cc1	108	-16	0	2	-3	-1
COC(=O)c1cccc(N(C(=O)c2ccco2)C(C(=O)NC2CCCC2)c2ccc(N3CCOCC3)cc2)c1 (stereo not given)	93	2	0	-4	0	2
CC1=NN(c2cccc(Cl)c2)C(=O)C1	98	20	-9	6	-5	14
Clc1cccc(CSc2ncn(-c3ccccc3)n2)c1	92	-1	-4	-3	-6	-1
CCCCN1C(=O)C(=O)NC[C@@H]1CCCCN	107	0	0	2	·	1
O=C(O)C1CCC(c2ccc(-c3ccccc3)cc2)CC1 (stereo not given)	107	6	7	0	7	-1
CN(C)c1ccc(/C=N/NC(=O)c2nnn(-c3nonc3N)c2COc2ccc(F)cc2)cc1	77*	7	32	11	8	1
N#Cc1ccc2c(=O)n(-c3ccccc3)sc2c1	68*	-4	-6	-3	·	-3
COc1ccc2cc(-c3cc(C(=O)OCC(=O)NC4CCS(=O)(=O)C4)c4ccccc4n3)ccc2c1 (stereo not given)	4.6*	37	-13	-3	-1	0
COc1ccc(S(=O)(=O)Nc2nc3ccccc3nc2NCC2CCCO2)cc1 (stereo not given)	97	0	0	1	-11	0
CCOc1cc(C(=O)Nc2ccc3c(c2)OCO3)ccc1OC(F)F	101	5	3	9	-9	23*
CCOC(=O)c1c(NS(C)(=O)=O)sc2c1CCC(C)C2 (stereo not given)	·	1	-8	10	8	4
COC(=O)C1CSC2c3ccccc3C(=O)N12 (stereo not given)	·	0	0	-5	·	3
